Test results as given in PMC12315948 (The FASEB Journal, 2021).

What was measured:
HeLa cells [1] = assay type: cell-based; conditions: 24 h treatment, 2 h 2.5 µg/mL pyolysin, MTT
How it was run: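 HeLa cells grown in DMEM with 10% FBS were seeded at 50,000 cells/mL. At 90% confluence they were treated in serum-free medium with vehicle, 100 µM test compound or 10 µM zaragozic acid, for 24 h or for indicated times. Cells were then challenged for 2 h with control medium or 2.5 µg/mL pyolysin. MTT (1 mg/mL, 2 h) was read at OD570 after DMSO lysis. Values are percentage of control; 4 independent experiments.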

HeLa cells [2] = assay: Cytotoxicity per se in HeLa cells, MTT assay, control challenge; assay type: cell-based
How it was run: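 HeLa cells were seeded at 50,000 cells/mL in DMEM with 10% FBS. At 90% confluence they received serum-free medium with vehicle, 100 µM test compound or zaragozic acid for 24 h. They were then given a 2 h control-medium challenge without toxin. Viability was measured by MTT (1 mg/mL, 2 h; DMSO lysis; OD570) as percentage of control. Each point is one independent passage (n = 12).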

A549 cells = assay: Cytoprotection of A549 cells against streptolysin O; assay type: cell-based, human; conditions: 24 h: 100 µM MPEX098 or 10 µM zaragozic acid; 2 h challenge
How it was run: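 A549 cells were grown in RPMI1640 with 5% FBS, 1% antibiotic-antimycotic and 1% glutamine, then seeded at 50,000 cells/mL. At 90% confluence they were given serum-free medium with vehicle or treatment for 24 h, then challenged 2 h with graded streptolysin O. Viability was read by MTT (1 mg/mL, 2 h, DMSO lysis, OD570). LDH in supernatants was read by the INT/PMS lactate assay at OD450, initially and after 30 min at 37°C, against NADH standards.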

squalene synthase = squalene synthase cell free assay; cited from earlier work

Row | Compound | cytoprotection against pyolysin by isoprenoid treatment (HeLa cells [1]) | cytotoxic concentration per se (HeLa cells [2]) [µM] | cell toxicity per se (HeLa cells [2]; MTT assay, control challenge, 100 µM MPEX098 or 10 µM zaragozic acid, 24 h, n = 12) [%] | protection of A549 cells against streptolysin O (A549 cells) | IC50 (squalene synthase) [nM]
1 | CC(C)=CCC/C(C)=C/CC/C(C)=C/CO[P@@](=O)(O)OP(=O)(O)O (stereo in doubt) [farnesyl diphosphate] | but not farnesyl diphosphate (P = .12) increased cytoprotection | – | – | – | –
2 | C=C(CC[C@]12O[C@H](C(=O)O)[C@@](O)(C(=O)O)[C@](C(=O)O)(O1)[C@H](OC(=O)/C=C/[C@@H](C)C[C@@H](C)CC)[C@H]2O)[C@@H](OC(C)=O)[C@H](C)Cc1ccccc1 [Zaragozic acid, zaragozic acid] | – | […] | 13 ± 3 | protected A549 cells against a range of concentrations of streptolysin O | […]
3 | CC(C)=CCC/C(C)=C/CC/C(C)=C/CC/C(C)=C/COP(=O)(O)OP(=O)(O)O [geranylgeranyl diphosphate] | increased cytoprotection against pyolysin | – | – | – | –
